Experimental data as given in ChEMBL document CHEMBL4513216, “Probing the Open Global Health Chemical Diversity Library for Multistage-Active Starting Points for Next-Generation Antimalarials” (ACS Infect Dis, 2020).

Test: Toxicity liver stage against HepG2, at 10uM
Format: cell-based
Parameters: test concentration 10 uM, cell line HepG2-A16-CD81EGFP
Settings: human, HepG2-A16-CD81EGFP cells; read-out: INHIBITION
How it was run: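 Uninfected HepG2-A16-CD81EGFP cells, 3 × 10^3 per well, 1536-well, plated on prespotted compound at 10 μM final, parasite-free screening media added to match infected plates; puromycin 10 μM positive, DMSO 0.5% negative; run in parallel with 48 h PbLuc assay at 37 °C, 5% CO2; viability by CellTiter-Glo luminescence, normalized to controls.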

Structure (SMILES)	cytotoxicity at 10 µM [%]
O=C1CC[C@H]2CN(C3CCOCC3)CC[C@H]2N1CCC1=CCCCC1	-4.76
Cc1nc(CNC(=O)NCC(O)c2ccc(F)cc2)cs1 (centres undefined)	-10.4
CC1CN(CCC(=O)NCCc2cccnc2)Cc2ccccc2O1 (centres undefined)	-3.34
Cc1cncc(Oc2ccc(CO)cc2)n1	5.81
CCC1CN(C(=O)c2ccccc2C#N)CCN1C(C)C (centres undefined)	-0.772
Cc1ccc(C(=O)Nc2cnn(CC(=O)NC3CCCC3)c2)c(=O)[nH]1	-4.09
CSCc1noc(CNC2CCCC(C)(C)C2)n1 (centres undefined)	-0.268
CO[C@H]1COC[C@@H]1NC(=O)C1(Oc2ccc(Cl)cc2)CCNCC1	-1.91
Cc1cnn(CC2CCN(CC(O)COc3ccccc3)CC2)c1 (centres undefined)	-1.62
Cc1ccc(F)c(S(=O)(=O)NCc2[nH]ncc2Br)c1	0.67
Cc1ccc(C)c(NC(=O)Nc2c[nH]c(=O)[nH]c2=O)c1	0.0452
CC(C)(C(=O)NCC1CCN(Cc2cccnc2)C1)c1ccccc1 (centres undefined)	-1.66
CCCc1ccc(CN2CCN(C(=O)CC(C)C)[C@@H]3CS(=O)(=O)C[C@@H]32)o1	5.31
O=C(C1CCCO1)N1CCCn2c(nnc2Cn2cccc2)C1 (centres undefined)	16.4
O=S(=O)(C1CC1)N1CCO[C@H]2[C@@H](Oc3cccnc3)CC[C@@H]21	-5.96
Cc1cc(NC(=O)CNC(C)(C)c2ccc3c(c2)OCCO3)no1	-7.1
COCCN1CCC(CN(CC2CCCO2)C(=O)Cc2cccs2)CC1 (centres undefined)	-0.894
CC(C)CC(C)NCc1cccnc1N1CCN(c2ccccn2)CC1 (centres undefined)	0.997
O[C@@H]1CN(Cc2ccc(F)cc2)CC[C@H]1NCc1ccccn1	-2.83
COCCNC(=O)C1CC(=O)N(c2n[nH]c3cccc(F)c23)C1 (centres undefined)	3.23
N#Cc1ccc(N2CCCN(c3nccs3)CC2)nc1	32.5
CN(C)CC(=O)N1C[C@H]2CCC[C@@]2(COc2ccccn2)C1	3.88

Structure (SMILES)	cytotoxicity at 10 µM [%]
COCCS(=O)(=O)NC(C)c1ccccc1Br (centres undefined)	1.02
COc1ccccc1OC1CN(C(=O)c2ccc(C(C)=O)s2)C1	2.01
Cc1ccc(CCCC(=O)N2CCC(=O)Nc3cccnc32)s1	-60.7
Cc1c(Cl)cccc1NC(=O)CN(Cc1cccnc1)C(C)C	4.77
O=C(c1cccc(-n2cccn2)c1)N1CCCOC(Cn2cccn2)C1 (centres undefined)	-6.58
Cc1nc(N2CCN(C(=O)c3ccccn3)CC2)c2c(n1)c(C)nn2C	5.06
COc1ccc(F)c(-c2cc(NCCO)nc(N)n2)c1	-1.21
Fc1cnc(N2C[C@@H](OCC3CCOCC3)[C@H]3OCCC[C@H]32)nc1	10.5
CCC(=O)N1CCC(c2nc(N3CCCC3)ncc2S(C)(=O)=O)CC1	3.86
CCc1cc(NCCc2cnccn2)n2nc(C)c(C)c2n1	5.18
Cc1cc(C)n(C2CCCN(C(=O)c3ccn(C)c(=O)c3)C2)n1 (centres undefined)	-5.72
O=C(NC1CCC1)[C@@H]1C[C@@H]2CCN(Cc3ccncc3)C[C@H]2O1	-22.5
COc1ccccc1C1(CNc2ccc(C(=O)N(C)C)cn2)CC1	-10.5
CCN(CC)CCNC(=O)CCc1c(C)nn(-c2cccc(Cl)c2)c1C	-5.34
CN(C)C1CCN(C(=O)c2cc3c(s2)CCN3C(=O)C2CC2)CC1	9.61
CC(C)c1nccn1C1CCCN(C(=O)CCc2cscn2)C1 (centres undefined)	-7.81
CCOc1ccnc(NCc2nc(C)cc(C(F)(F)F)n2)n1	-10.1
Cc1nc(C2CCCN2Cc2ccon2)no1 (centres undefined)	-18
CC(NC(=O)NCCc1nc(C(F)(F)F)cs1)C(=O)N(C)C (centres undefined)	5.04
CN1CCCC(c2cccc(-c3cccc(Cl)c3)n2)C1 (centres undefined)	-9.58
CCN(Cc1ncc(C(C)(C)C)o1)Cc1ccccc1C	-9.11
Cc1nc(-c2cc(C(=O)NCC(C)(C)CO)c3ccccn23)cs1	6.1

Structure (SMILES)	cytotoxicity at 10 µM [%]
Cc1c(C)n2c(SCC(=O)N3CCC(C)CC3)nnc2[nH]c1=O	0.351
O=C1CCC2(CCCN(Cc3nccs3)C2)N1CC1CC1 (centres undefined)	-68.4
CN(CCOc1ccc(F)cc1)S(=O)(=O)c1cnn(C)c1	-3.23
O=C1CO[C@@H]2CN(S(=O)(=O)c3ccccc3)C[C@H]2N1CC1CC1	-3.1
CN(C)C(C(=O)N1CCCN(C(=O)C2CCC2)CC1)c1ccccc1F (centres undefined)	-2.11
CCN(CC)Cc1cn2c(n1)CN(C1CCOC1)CC2 (centres undefined)	4.12
O=C(CCSc1ccccc1)NCCn1nc2ccccn2c1=O	-6.09
Cn1cc(CN2C[C@H](Oc3ncccc3F)[C@H]3OCCC[C@H]32)cn1	2.72
Cc1ccc(NC(=O)c2coc(C)n2)c(C)c1	-4.94
CCOc1ccc(C(=O)N2Cc3cnc(CC(C)C)nc3C2)o1	7.18
COc1cccc(C(=O)C2CCCN(c3cc(C#N)ccn3)C2)c1 (centres undefined)	1.85
COCCCN1CCC(NC(=O)C2CC2)CC1	-5.02
CNC(=O)CCc1cc(C2CCCCN2C(C)C)nc(C)n1 (centres undefined)	-1.66
COc1nc2c(cc1C(=O)N1C[C@@H](N)C[C@H]1C(=O)NC(C)C)CCC2	3.52
Cc1ncc(CNC(CCO)C2CCCCC2)s1 (centres undefined)	-48.7
Cc1noc2nc(C3CCN(Cc4cccnc4)CC3)cc(C(F)F)c12	-2.5
COCCNC(=O)c1cc(C(C)C)nc(N2CCCC2)n1	5.03
Cc1nc(C2CCCNC2)cc(N(Cc2c(C)nn(C)c2C)C2CC2)n1 (centres undefined)	-7.23
Cc1cc(NC(=O)Cc2ccccc2O)cnc1N1CCCCC1	-0.134
COc1cc(CNc2cnn(CCN3CCOCC3)c2)cc(OC)c1	-7.38
Cc1ccc(S(=O)(=O)NC[C@H]2OC[C@@H](NCc3cccs3)[C@@H]2O)cc1	-3.24
Cc1nc(CN2CCC3(CCN(c4cnn(C)c4)C3=O)C2)cs1 (centres undefined)	4.15

Structure (SMILES)	cytotoxicity at 10 µM [%]
Cc1nn(C)c(C)c1CC(=O)NCc1ccnc(OC2CCCC2)c1	-0.883
COc1cnc(CSc2nnc(C)s2)cc1OCC(N)=O	8.52
CCN1CCN(C(=O)c2cnc(Cc3c(Cl)cccc3Cl)nc2O)CC1	2.57
CCn1ccnc1CN1CCCN(C(=O)Cc2ccc(C)nc2)CC1	-1.92
CN(C)S(=O)(=O)N1C[C@H]2CC[C@@H](C1)N(C/C=C/c1ccc(F)cc1)C2	-1.23
CO[C@@H]1CN(c2ccccc2)S(=O)(=O)[C@@]12CCN(C)C2	3.33
CNC(=O)C(C)(C)N1CCC[C@H]1C(=O)NC(C)(C)C	-2.63
CC[C@@H]1N(CC2CC2)CCC[C@]12CCC(=O)N2	15.4
O=C(CNc1cccc(S(=O)(=O)C(F)F)c1)Nc1ccccc1	-48.4
Cc1nnc(CN2CCCC(CCc3ccccc3C(F)(F)F)C2)o1 (centres undefined)	3.67
CCCS(=O)(=O)NC(=O)c1ccc(Br)o1	-6.11
O=C(C1CC1)N1CC[C@H](c2nnc(-c3ccccc3F)o2)C1	0.705
O=C(NCCCc1ccc(F)cc1)c1ccc(N2CCOCC2)cc1	-4.45
CN(Cc1nnc2n1CCC2)C(=O)c1ccc2c(c1)OCCCO2	-8.68
CC(C)CC(=O)N1CCC(Nc2nc(O)cc(-c3ccsc3)n2)CC1	11.3
NC(=O)c1c(-c2ccc(Cl)cc2)csc1NC(=O)CCC(=O)O	13.8
O=c1[nH]c2cn(-c3cccc(F)c3)c(=O)n2n1Cc1ccccc1Cl	4.9
O=C1CCC2(CCN(S(=O)(=O)c3ccccc3)CC2)N1CC1CC1	3.41
CCS(=O)(=O)c1ccc(CNc2c(Cl)cccc2C#N)cc1	-50.6
CNc1ccnc(N2C[C@H]3CC[C@@H](C2)N(CCOC)C3=O)n1	7.64
Cc1cc(C)n(-c2ccc(C(C)NS(=O)(=O)CCCS(C)(=O)=O)cc2)n1 (centres undefined)	7.04
Cc1nc(Nc2nnc(C)s2)cc(C2CCCN2C(C)C)n1 (centres undefined)	-23.9

Structure (SMILES)	cytotoxicity at 10 µM [%]
CC(=O)N(c1ccc(F)cc1)c1nc(CN2CCCC2C(C)C)cs1 (centres undefined)	-12.2
CCc1noc(CN2CCN(C(=O)N(CC)CC)CC2)n1	-1.67
CCN1CCOCC12CCN(c1cnccn1)CC2	-111
CCOC1Sc2nnc(C)n2N=C1c1ccc(Cl)cc1 (centres undefined)	11.3
COc1cccc(N2CCN(Cc3nccc(OC)c3OC)CC2=O)c1	3.63
CNC(=O)CCc1cc(C)nc(C2CCN(C(=O)CN(C)C)CC2)c1	-3.48
CSCc1nc(CNC(=O)c2cnn(C(C)C)c2)cs1	1.98
CCCc1nnc(NC(=O)N2CCCC(NC(C)=O)C2)s1 (centres undefined)	5.41
CN(C)c1cc(CNC(=O)Nc2cccnc2N2CCCC2)ccn1	-20.5
Cc1ccc([C@@H]2CN(C(=O)CCc3ccco3)C[C@H]2N(C)C)cc1	3.13
NC(=O)C1CCN(C(=O)NCc2cccnc2OCC(F)(F)F)C1 (centres undefined)	-11.2
O=C(NC(Cc1ccsc1)c1nccs1)C1CCOCC1 (centres undefined)	1.9
CS(=O)(=O)c1cccc(C(N)c2ccc(F)cc2)c1 (centres undefined)	-19.9
COc1cccc(CN(C)Cc2cccc(C#N)c2)c1OC	-7.82
CC(C)Nc1cccc(C(=O)NCC(O)c2cccc(F)c2)c1 (centres undefined)	4.67
Cn1cc(C(=O)N2C[C@@H]3COC[C@]3(COCc3cccnc3)C2)cn1	-0.8
c1cc(CN2CCO[C@H]3[C@H](OCC4CCCC4)CC[C@@H]32)ccn1	13.9
Cc1noc(C)c1CN1C[C@H](OCC2CCN(C)CC2)[C@H]2COC[C@H]21	-4.49
CC(C)N1CC(C(=O)NCc2cccnc2-n2cccn2)CC1=O (centres undefined)	-10.8
Cc1nc(C(=O)N2CCC3(CC2)CC(=O)N(CC2CCCO2)C3)cs1 (centres undefined)	2.34
CC(C)N(C)C(=O)COc1ccc(-c2noc(C3CCCO3)n2)cc1 (centres undefined)	4.24
